Active and inactive are the calls of the source. The rule behind the calls is not given here.
Assays:
NCI-H1299 = assay: Cytotoxicity against human H1299 cells at 20 uM after 48 hrs by resazurin based fluorescence method; assay type: cell-based; details: nci-h1299, 48 h
Outline: (§1)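 Confluent MDCK, A549 or H1299 cells exposed in triplicate to compound for 48 h at 37 °C (A549/H1299 at 20 μM). Resazurin added to 0.2 mg/mL final for 16 h. Fluorescence read at ex 544 / em 595 nm; viability as % of untreated.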

A549 = assay: Cytotoxicity against human A549 cells at 20 uM after 48 hrs by resazurin based fluorescence method; assay type: cell-based; details: a549, 48 h; outline: as §1
Influenza A virus [1] = assay: Antiviral activity against Influenza A virus (A/Puerto Rico/8/34(H1N1)) infected in MDCK cells assessed as reduction in virus-induced cytopathic effect after 48 hrs by crystal violet staining based assay; assay type: functional, cell-based; details: A/Puerto Rico/8/1934(H1N1)
Outline: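 MDCK cells infected with PR8 at MOI 0.1; compounds added in triplicate after inoculum removal. After 48 h cells were fixed with 4% formaldehyde and stained with 0.1% crystal violet. Dye was methanol-solubilised and read at 570 nm; IC50 was the concentration halving CPE.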

[2] = Drug uptake in human A549 cell nucleus at 20 uM after 4 hrs by DAPI staining based confocal microscopic analysis; assay type: ADME; details: a549, 4 h
Outline: (§2)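 A549 cells incubated with 20 μM compound 4 h at 37 °C, then fixed and DAPI-stained. Compound intrinsic fluorescence located by confocal microscopy.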

[3] = test system: Influenza A virus (A/California/04/2009(H1N1)); assay: Antiviral activity against Influenza A virus (A/California/04/2009(H1N1)) infected in MDCK cells assessed as virus yeild reduction preincubated with virus at 37 degC for 1 hr followed by viral infection for 1 hr measured after 3 days by crystal violet staining based plaque assay; assay type: functional, cell-based
Outline: (§3)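 Plaque reduction: about 50–100 PFU/well of PR8, Cal09 or Minnesota preincubated with compound (0–10 μM) 1 h at 37 °C. Mixture then adsorbed to MDCK monolayers 1 h at 4 °C. Overlay was DMEM with 1.5% agarose, DEAE-dextran and 1 μg/mL TPCK-trypsin for 3 days at 37 °C. Glutaraldehyde fix, crystal violet stain, plaque count; IC50 derived; n = 4.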

Influenza A virus [4] = assay: Antiviral activity against Influenza A virus (A/Puerto Rico/8/34(H1N1)) infected in A549 cells assessed as reduction in localization of viral NP protein in nucleus at 10 uM preincubated with virus at 37 degC for 1 hr followed by viral adsorption at 4 degC for 1 hr and subsequent infection in A549 cells measured at 2 to 4 hrs post infection by FITC-staining based immunofluorescence microscopic method; assay type: functional, cell-based; details: A/Puerto Rico/8/1934(H1N1)
Outline: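 PR8 (MOI 1.0) pretreated with 10 μM compound 1 h at 37 °C, adsorbed 1 h at 4 °C, then A549 cells were kept in infecting medium with 10 μM compound. Fixed with 4% paraformaldehyde at 2 or 4 h p.i., permeabilised with Triton X-100 and blocked. Anti-NP plus FITC secondary, confocal imaging; nuclear NP intensity per unit area quantified (n = 30 images).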

[5] = test system: Influenza A virus (A/Puerto Rico/8/1934(H1N1)); assay: Inhibition of Influenza A virus (A/Puerto Rico/8/34(H1N1)) neuraminidase using MUNANA as substrate preincubated for 30 mins followed by substrate addition measured after 30 mins by fluorescence assay relative to control
Outline: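 Inactivated PR8 virus supernatant mixed with compound (10 μM) in 33 mM MES […], 4 mM CaCl2 for 30 min at 37 °C. MUNANA (20 μM) was added for 30 min at 37 °C and the reaction stopped with glycine/ethanol pH 10.7. Fluorescence read at ex 360 / em 440 nm; zanamivir 10 μM as reference; n = 3.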

[6] = Cytotoxicity against MDCK cells after 48 hrs by resazurin based fluorescence method; assay type: cell-based, Canis lupus familiaris; details: dog; outline: as §1
[7] = Selectivity index, ratio of CC50 for MDCK cells to IC50 for Influenza A virus (A/Puerto Rico/8/34(H1N1)) infected in MDCK cells by plaque assay; assay type: toxicity, cell-based; details: dog, read-out: Ratio CC50/IC50
Influenza A virus [8] = assay: Antiviral activity against Influenza A virus (A/Puerto Rico/8/34(H1N1)) infected in MDCK cells assessed as reduction in virus titer at 10 uM preincubated with virus for 1 hr followed by viral infection measured after 24 hrs by crystal violet staining based plaque assay; assay type: functional, cell-based; details: A/Puerto Rico/8/1934(H1N1)
Outline: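 PR8 (MOI 1.0) preincubated with compound (2.5–10 μM) 1 h at 37 °C, then used to infect MDCK cells. After adsorption, medium with the same compound concentration was added. At 24 h p.i. supernatant virus titer was measured by plaque assay; n = 3.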

[9] = Selectivity index, ratio of CC50 for MDCK cells to IC50 for Influenza A virus (A/Puerto Rico/8/34(H1N1)) infected in MDCK cells assessed as reduction in virus-induced cytopathic effect; assay type: toxicity, cell-based; details: dog, read-out: Ratio CC50/IC50
[10] = Drug uptake in human A549 cells at 20 uM after 4 hrs by DAPI staining based confocal microscopic analysis; assay type: ADME, cell-based; details: a549, 4 h; outline: as §2
Influenza A virus [11] = assay: Antiviral activity against Influenza A virus (A/Puerto Rico/8/34(H1N1)) infected in Kunming mouse assessed as intact columnar epithelium in bronchiole without inflammatory cell infiltration at 10 mg/kg/day, po qd for 4 days by hematoxylin and eosin staining based assay; assay type: functional, organism-based; details: A/Puerto Rico/8/1934(H1N1)
Influenza A virus [12] = assay: Antiviral activity against Influenza A virus (A/Puerto Rico/8/34(H1N1)) infected in MDCK cells assessed as reduction in viral HA titer by measuring reduction in chicken RBC […] after 24 hrs by hemagglutination test; assay type: functional, cell-based; details: A/Puerto Rico/8/1934(H1N1)
Outline: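 MDCK cells infected at MOI 3.0 (single-cycle) with PR8, Cal09 or swine H3N2 Minnesota, then treated with compound for 24 h. Supernatant HA titers were read by 2-fold serial dilution with an equal volume of 1% chicken RBCs, 60 min at 4 °C. Expressed as percent of untreated-cell HA titer; IC50 derived; n = 4.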

Influenza A virus [13] = assay: Antiviral activity against Influenza A virus (A/Puerto Rico/8/34(H1N1)) infected in MDCK cells assessed as virus yeild reduction preincubated with virus at 37 degreeC for 1 hr followed by viral infection for 1 hr measured after 3 days by crystal violet staining based plaque assay; assay type: functional, cell-based; details: A/Puerto Rico/8/1934(H1N1); outline: as §3
Influenza A virus [14] = assay: Antiviral activity against Influenza A virus (A/swine/Minnesota/02719/2009(H3N2)) infected in MDCK cells assessed as virus yeild reduction preincubated with virus at 37 degC for 1 hr followed by viral infection for 1 hr measured after 3 days by crystal violet staining based plaque assay; assay type: functional, cell-based; outline: as §3
Influenza A virus [15] = assay: Antiviral activity against Influenza A virus (A/Puerto Rico/8/34(H1N1)) infected in Kunming mouse assessed as pulmonary viral titer reduction at 10 mg/kg/day, po qd for 4 days measured on day 4 post last dose by crystal violet staining based plaque assay; assay type: functional, organism-based; details: A/Puerto Rico/8/1934(H1N1)
Outline: (§4)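 Female 4-week-old Kunming mice infected intranasally with PR8 (4 HAU/mouse). Oral gavage once daily began 2 h post-inoculation; placebo control. Mice euthanised on day 4; lungs homogenised in PBS and titrated by plaque assay on cell monolayers (agarose overlay, 3 days, crystal violet).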

[16] = Drug uptake in human A549 cell membranes at 20 uM after 4 hrs by DAPI staining based confocal microscopic analysis; assay type: ADME; details: a549, 4 h; outline: as §2
[17] = Drug uptake in human A549 cell cytoplasm at 20 uM after 4 hrs by DAPI staining based confocal microscopic analysis; assay type: ADME; details: a549, 4 h; outline: as §2
Influenza A virus [18] = assay: Antiviral activity against Influenza A virus (A/Puerto Rico/8/34(H1N1)) infected in Kunming mouse assessed as viral titer reduction in lungs at 20 mg/kg/day, po qd for 4 days measured on day 4 post last dose by crystal violet staining based plaque assay; assay type: functional, organism-based; details: A/Puerto Rico/8/1934(H1N1); outline: as §4
Influenza A virus [19] = assay: Antiviral activity against Influenza A virus (A/Puerto Rico/8/34(H1N1)) infected in Kunming mouse assessed as intact columnar epithelium in bronchiole without inflammatory cell infiltration at 20 mg/kg/day, po qd for 4 days by hematoxylin and eosin staining based assay; assay type: functional, organism-based; details: A/Puerto Rico/8/1934(H1N1)
Influenza A virus [20] = assay: Antiviral activity against Influenza A virus (A/Puerto Rico/8/34(H1N1)) infected in Kunming mouse assessed as survival rate at 20 mg/kg/day, po qd for 7 days measured on day 14 post infection (reference value: 30%); assay type: functional; details: A/Puerto Rico/8/1934(H1N1)

Which results are given for `O=C(Nc1cccc(Nc2c3ccccc3nc3c2[nH]c2ccccc23)c1)c1cccc(B(O)O)c1`?
Activity (NCI-H1299): Non-Toxic; Activity (A549): Non-Toxic

With `Nc1ccccc1Nc1c2ccccc2nc2c1[nH]c1ccccc12` as the molecule, how does the IC50 (Influenza A virus [1]) read?
Its IC50 is 47.4 µM.

What about the Drug uptake [2] of the same molecule?
Its Drug uptake is “Active”.

And the Activity [3]?
The Activity was “Active”.

And the Activity (Influenza A virus [4])?
Its Activity is “Active”.

What about the inhibition [5] of the same molecule?
Its inhibition is “inactive”.

What about the CC50 at 48 h [6] of the same molecule?
The CC50 at 48 h was 37.9 µM.

What about the selectivity ratio [7] of the same molecule?
Its selectivity ratio is 1.5.

What about the IC50 (Influenza A virus [8]) of the same molecule?
The IC50 was 25.5 µM.

What about the selectivity ratio [9] of the same molecule?
Its selectivity ratio is 0.8.

And the Drug uptake [10]?
The Drug uptake was “Active”.

What about the Activity (Influenza A virus [11]) of the same molecule?
Its Activity is “Active”.

And the Activity (Influenza A virus [12])?
The Activity was “Active”.

And the Activity (Influenza A virus [13])?
The Activity was “Active”.

And the Activity (NCI-H1299)?
The Activity was “Non-Toxic”.

And the Activity (A549)?
The Activity was “Non-Toxic”.

What about the Activity (Influenza A virus [14]) of the same molecule?
Its Activity is “Active”.

And the Activity (Influenza A virus [15])?
Its Activity is “inactive”.

Which results are given for `Nc1ccc(Nc2c3ccccc3nc3c2[nH]c2ccccc23)cc1`?
Activity (NCI-H1299): Non-Toxic; Activity (A549): Non-Toxic

For `O=C(Nc1ccc(Nc2c3ccccc3nc3c2[nH]c2ccccc23)cc1)c1cccc(B(O)O)c1`, which Activity (NCI-H1299) is on record?
The Activity was “Non-Toxic”.

And the Activity (A549)?
Its Activity is “Non-Toxic”.

Which Activity (NCI-H1299) does the source give for `O=C(Nc1ccc(Nc2c3ccccc3nc3c2[nH]c2ccccc23)cc1)c1ccc(B(O)O)cc1` here?
The Activity was “Non-Toxic”.

And the Activity (A549)?
The Activity was “Non-Toxic”.

For `O=C(Nc1ccccc1Nc1c2ccccc2nc2c1[nH]c1ccccc12)c1ccc(B(O)O)cc1`, which Drug uptake [2] is on record?
The Drug uptake was “Not Active”.

What about the Activity [3] of the same molecule?
Its Activity is “Active”.

What about the Activity (Influenza A virus [4]) of the same molecule?
The Activity was “Active”.

What about the inhibition [5] of the same molecule?
Its inhibition is 56%.

And the CC50 at 48 h [6]?
The CC50 at 48 h was 78.6 µM.

And the Activity (Influenza A virus [8])?
The Activity was “Active”.

And the Drug uptake [10]?
The Drug uptake was “Active”.

What about the Activity (Influenza A virus [11]) of the same molecule?
The Activity was “Active”.

What about the Activity (Influenza A virus [12]) of the same molecule?
Its Activity is “Active”.

What about the Drug uptake [16] of the same molecule?
Its Drug uptake is “Active”.

What about the Activity (Influenza A virus [13]) of the same molecule?
Its Activity is “Active”.

And the Activity (NCI-H1299)?
The Activity was “Non-Toxic”.

And the Activity (A549)?
The Activity was “Non-Toxic”.

What about the Drug uptake [17] of the same molecule?
Its Drug uptake is “Active”.

What about the Activity (Influenza A virus [14]) of the same molecule?
Its Activity is “Active”.

And the Activity (Influenza A virus [15])?
Its Activity is “Active”.

Which Activity (NCI-H1299) does the source give for `Nc1cccc(Nc2c3ccccc3nc3c2[nH]c2ccccc23)c1` here?
Its Activity is “Non-Toxic”.

What about the Activity (A549) of the same molecule?
Its Activity is “Non-Toxic”.

Which Activity (NCI-H1299) does the source give for `O=C(Nc1cccc(Nc2c3ccccc3nc3c2[nH]c2ccccc23)c1)c1ccc(B(O)O)cc1` here?
The Activity was “Non-Toxic”.

And the Activity (A549)?
Its Activity is “Non-Toxic”.

For `CCOC(=O)C1=C[C@@H](OC(CC)CC)[C@H](NC(C)=O)[C@@H](N)C1` [OSELTAMIVIR], which Activity (Influenza A virus [18]) is on record?
The Activity was “Active”.

And the Activity (Influenza A virus [19])?
The Activity was “Active”.

And the survival at 20 mg/kg/day (Influenza A virus [20])?
Its survival at 20 mg/kg/day is 80%.

And the Activity (Influenza A virus [8])?
Its Activity is “Active”.

And the selectivity ratio [9]?
Its selectivity ratio is 36.2.

What about the Activity (Influenza A virus [12]) of the same molecule?
Its Activity is “Active”.

With `CC(=O)N[C@H]1[C@H]([C@H](O)[C@H](O)CO)OC(C(=O)O)=C[C@@H]1NC(=N)N` as the molecule, how does the inhibition [5] read?
The inhibition was over 85%.
